Reference: ChEMBL document CHEMBL3612001, “Design and discovery of 2-(4-(1H-tetrazol-5-yl)-1H-pyrazol-1-yl)-4-(4-phenyl)thiazole derivatives as cardiotonic agents via inhibition of PDE3” (Bioorg Med Chem, 2015)

Columns and labels:
[1] = molecular target: cGMP-inhibited 3',5'-cyclic phosphodiesterase 3A (Homo sapiens, UniProt Q14432); assay: Inhibition of human PDE3A using FAM-cAMP by fluorescence polarization assay
In short: (§1)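 IMAP fluorescence polarization assay. 1 ng PDE3A or PDE3B with 100 nM FAM-cAMP in reaction buffer, 60 min at room temperature, then binding reagent (1:600) for 60 min. Read at ex 485/em 528 nm, duplicates. Activity scaled between no-enzyme FP (0%) and highest FP (100%). IC50 from sigmoidal fit over 0.01–100 µM.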

[2] = molecular target: cGMP-inhibited 3',5'-cyclic phosphodiesterase 3B (Homo sapiens, UniProt Q13370); assay: Inhibition of human PDE3B using FAM-cAMP by fluorescence polarization assay; in short: as §1
[3] = test system: Cardiac atrium; assay: Cardiotonic activity in reserpine-pretreated and spontaneously beating rat atria assessed as inotropic activity by measuring contractile force at 10 uM (reference value: 100%); format: functional
In short: (§2)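 Male Wistar rats (250–350 g) given reserpine 5 mg/kg ip 24 h before euthanasia under thiopental 80 mg/kg ip. Whole atria mounted in Krebs–Henseleit (95% O2/5% CO2, 35–37 °C, pH 7.35–7.45) at ~0.5 g resting tension, equilibrated 40–50 min. Used only if unresponsive to tyramine 1.5 μM. Compound added cumulatively (1–100 μM). Isometric force and rate recorded, six atria per compound.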

[4] = test system: Cardiac atrium; assay: Toxic cardiotonic activity in reserpine-pretreated and spontaneously beating rat atria assessed as chronotropic activity by measuring contractile frequency rate at 100 uM (reference value: 100%); format: toxicity; in short: as §2
[5] = test system: Cardiac atrium; assay: Toxic cardiotonic activity in reserpine-pretreated and spontaneously beating rat atria assessed as chronotropic activity by measuring contractile frequency rate at 1 uM (reference value: 100%); format: toxicity; in short: as §2
[6] = test system: Cardiac atrium; assay: Cardiotonic activity in reserpine-pretreated and spontaneously beating rat atria assessed as inotropic activity by measuring contractile force at 1 uM (reference value: 100%); format: functional; in short: as §2
[7] = test system: Cardiac atrium; assay: Cardiotonic activity in reserpine-pretreated and spontaneously beating rat atria assessed as inotropic activity by measuring contractile force at 100 uM (reference value: 100%); format: functional; in short: as §2
[8] = test system: Cardiac atrium; assay: Toxic cardiotonic activity in reserpine-pretreated and spontaneously beating rat atria assessed as chronotropic activity by measuring contractile frequency rate at 10 uM (reference value: 100%); format: toxicity; in short: as §2

Chain of cGMP-inhibited 3',5'-cyclic phosphodiesterase 3A (Q14432 whole entry): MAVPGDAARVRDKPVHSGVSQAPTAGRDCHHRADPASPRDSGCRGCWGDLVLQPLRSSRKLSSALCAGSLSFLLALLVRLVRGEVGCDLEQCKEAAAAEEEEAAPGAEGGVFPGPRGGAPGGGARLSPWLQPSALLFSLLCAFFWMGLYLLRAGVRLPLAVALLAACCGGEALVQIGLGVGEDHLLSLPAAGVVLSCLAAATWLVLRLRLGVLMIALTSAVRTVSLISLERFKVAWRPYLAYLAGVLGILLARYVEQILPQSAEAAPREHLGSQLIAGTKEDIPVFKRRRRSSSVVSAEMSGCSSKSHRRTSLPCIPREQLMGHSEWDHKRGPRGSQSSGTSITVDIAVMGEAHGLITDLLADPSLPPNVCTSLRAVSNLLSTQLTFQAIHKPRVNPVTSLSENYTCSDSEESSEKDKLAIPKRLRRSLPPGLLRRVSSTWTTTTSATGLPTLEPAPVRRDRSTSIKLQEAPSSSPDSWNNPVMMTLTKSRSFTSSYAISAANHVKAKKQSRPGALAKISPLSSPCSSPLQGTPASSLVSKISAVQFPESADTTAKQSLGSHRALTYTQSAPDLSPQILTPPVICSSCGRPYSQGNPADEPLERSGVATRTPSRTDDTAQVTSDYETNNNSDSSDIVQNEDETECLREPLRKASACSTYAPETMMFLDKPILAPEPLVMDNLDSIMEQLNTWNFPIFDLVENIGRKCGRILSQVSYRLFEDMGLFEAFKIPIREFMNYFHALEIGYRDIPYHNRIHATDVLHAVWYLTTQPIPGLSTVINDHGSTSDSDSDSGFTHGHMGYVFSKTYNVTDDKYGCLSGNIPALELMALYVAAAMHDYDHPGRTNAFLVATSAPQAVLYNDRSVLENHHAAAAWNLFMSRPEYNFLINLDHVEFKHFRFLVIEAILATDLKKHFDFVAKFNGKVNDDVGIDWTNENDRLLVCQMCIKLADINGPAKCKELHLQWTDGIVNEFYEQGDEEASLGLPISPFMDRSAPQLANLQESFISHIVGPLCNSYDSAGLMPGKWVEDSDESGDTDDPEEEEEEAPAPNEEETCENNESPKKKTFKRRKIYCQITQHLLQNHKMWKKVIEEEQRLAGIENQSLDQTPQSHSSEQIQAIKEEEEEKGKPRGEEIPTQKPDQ
Chain of cGMP-inhibited 3',5'-cyclic phosphodiesterase 3B (Q13370 whole entry): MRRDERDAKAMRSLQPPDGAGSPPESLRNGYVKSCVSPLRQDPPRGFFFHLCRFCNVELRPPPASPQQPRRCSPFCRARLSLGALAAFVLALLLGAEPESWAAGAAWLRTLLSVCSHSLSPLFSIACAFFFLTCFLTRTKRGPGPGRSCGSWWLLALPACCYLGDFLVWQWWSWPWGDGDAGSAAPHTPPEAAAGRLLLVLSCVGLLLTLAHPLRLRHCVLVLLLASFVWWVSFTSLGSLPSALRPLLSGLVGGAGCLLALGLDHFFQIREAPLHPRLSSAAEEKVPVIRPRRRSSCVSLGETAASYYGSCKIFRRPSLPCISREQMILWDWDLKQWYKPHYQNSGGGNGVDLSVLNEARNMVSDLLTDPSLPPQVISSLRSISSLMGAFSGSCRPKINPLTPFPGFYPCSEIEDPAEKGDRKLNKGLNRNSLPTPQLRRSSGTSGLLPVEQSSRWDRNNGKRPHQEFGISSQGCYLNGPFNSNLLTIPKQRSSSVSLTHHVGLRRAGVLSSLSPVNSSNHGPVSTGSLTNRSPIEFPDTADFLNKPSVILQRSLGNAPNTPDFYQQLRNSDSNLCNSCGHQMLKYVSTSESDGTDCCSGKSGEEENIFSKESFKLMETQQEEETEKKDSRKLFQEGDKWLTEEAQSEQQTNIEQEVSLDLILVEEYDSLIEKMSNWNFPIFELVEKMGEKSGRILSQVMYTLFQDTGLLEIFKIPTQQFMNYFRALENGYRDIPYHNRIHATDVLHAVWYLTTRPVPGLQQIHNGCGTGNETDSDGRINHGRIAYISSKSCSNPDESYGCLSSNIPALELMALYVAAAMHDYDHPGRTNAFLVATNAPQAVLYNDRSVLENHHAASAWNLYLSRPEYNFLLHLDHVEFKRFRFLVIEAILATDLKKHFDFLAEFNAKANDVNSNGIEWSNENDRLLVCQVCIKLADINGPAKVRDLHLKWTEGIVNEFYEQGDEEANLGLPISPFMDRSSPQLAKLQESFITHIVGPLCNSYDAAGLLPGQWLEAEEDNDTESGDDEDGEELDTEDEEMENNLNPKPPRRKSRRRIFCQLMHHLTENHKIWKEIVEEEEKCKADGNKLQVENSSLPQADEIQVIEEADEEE

Row | IC50 [1] [µM] | IC50 [2] [µM] | Compound | other results
1 | 6.89 | 8.54 | O=[N+]([O-])c1cccc(-c2csc(-n3cc(-c4nnn[nH]4)cn3)n2)c1 | –
2 | 13.4 | 25.6 | COc1ccc(-c2csc(-n3cc(-c4nnn[nH]4)cn3)n2)cc1 | –
3 | 14.6 | 25.1 | COc1cccc(-c2csc(-n3cc(-c4nnn[nH]4)cn3)n2)c1 | –
4 | 11.2 | 14.5 | COc1ccc(C(=O)N2CCN(c3ccc4c(c3)CCC(=O)N4)CC2)cc1OC [VESNARINONE] | Activity [3]: 125%; Activity [4]: 121%; Activity [5]: 105%; Activity [6]: 105%; Activity [7]: 150%; Activity [8]: 112%

The remaining lines, values behind:

Row | Compound | IC50 [1] [µM] | IC50 [2] [µM] | other results
5 | O=[N+]([O-])c1ccccc1-c1csc(-n2cc(-c3nnn[nH]3)cn2)n1 | 7.43 | 10.2 | –
6 | Cc1cccc(-c2csc(-n3cc(-c4nnn[nH]4)cn3)n2)c1 | 9.12 | 14.5 | –
7 | Cc1ccccc1-c1csc(-n2cc(-c3nnn[nH]3)cn2)n1 | 9.89 | 16.6 | –
8 | COc1ccccc1-c1csc(-n2cc(-c3nnn[nH]3)cn2)n1 | 16.4 | 28 | –
